Series [1] can be described thus: Terminal half life of compound in mouse plasma at 67 mg/kg, ip by reverse phase HPLC analysis. Format: ADME, organism-based. To be noted: read-out: beta t1/2.
Series [2] addresses T1, Purine nucleoside phosphorylase (Homo sapiens, UniProt P00491).
T1 sequence (P00491 whole entry): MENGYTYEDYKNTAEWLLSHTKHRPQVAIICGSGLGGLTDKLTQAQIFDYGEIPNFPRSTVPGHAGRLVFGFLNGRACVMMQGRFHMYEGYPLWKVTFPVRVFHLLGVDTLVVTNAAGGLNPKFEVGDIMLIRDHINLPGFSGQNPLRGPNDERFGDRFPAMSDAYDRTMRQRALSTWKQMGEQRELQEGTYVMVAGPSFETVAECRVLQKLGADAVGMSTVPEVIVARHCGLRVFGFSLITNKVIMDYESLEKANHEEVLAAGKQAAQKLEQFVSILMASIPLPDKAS
The experiment in a line: Prodrug activation assessed as recombinant human PNP-mediated compound cleavage at 100 uM by reverse phase HPLC analysis. The method, boiled down:
(§1)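 Cleavage assay: 100 µM substrate in 50 mM potassium phosphate pH 7.4, with enzyme amount adjusted for a linear rate, at 25°C; aliquots at 0, 0.25, 0.5, 1, 2 h, stopped by boiling, filtered. Reverse-phase C-18 HPLC, 50 mM ammonium dihydrogen phosphate pH 4.5 with 1.25–5% acetonitrile, 254 nm detection. Specific activity = nmol product/mg protein/time. Detection limit 1 nmol/mg/hr; mean of at least two experiments.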

The target of series [3] is T2, S-methyl-5'-thioadenosine phosphorylase (Homo sapiens, UniProt Q13126).
T2 sequence (Q13126 whole entry): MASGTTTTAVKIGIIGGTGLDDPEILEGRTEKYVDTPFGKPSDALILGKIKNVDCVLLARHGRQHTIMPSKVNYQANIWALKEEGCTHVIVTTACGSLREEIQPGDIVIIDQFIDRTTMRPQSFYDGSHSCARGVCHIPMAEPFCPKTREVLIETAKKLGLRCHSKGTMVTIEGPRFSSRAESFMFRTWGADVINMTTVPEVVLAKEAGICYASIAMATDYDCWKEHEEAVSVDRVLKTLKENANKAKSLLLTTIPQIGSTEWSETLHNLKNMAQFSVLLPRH
The experiment in a line: Prodrug activation assessed as recombinant human MTAP-mediated compound cleavage at 100 uM by reverse phase HPLC analysis. The method, boiled down:
as §1

Series [4] in a line: Prodrug activation assessed as recombinant Escherichia coli PNP-mediated compound cleavage at 100 uM by reverse phase HPLC analysis. An outline of the steps: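 Cleavage assay: 100 µM substrate in 50 mM potassium phosphate pH 7.4, with enzyme amount adjusted for a linear rate, at 25°C; aliquots at 0, 0.25, 0.5, 1, 2 h, stopped by boiling, filtered. Specific activity = nmol product/mg protein/time. Detection limit 1 nmol/mg/hr; mean of at least two experiments.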

Series [5] can be described thus: Prodrug activation assessed as recombinant Escherichia coli PNP M64V mutant-mediated compound cleavage at 100 uM by reverse phase HPLC analysis.
The nature of series [6]: Prodrug activation assessed as recombinant Trichomonas vaginalis PNP-mediated compound cleavage at 100 uM by reverse phase HPLC analysis. The method, boiled down: as §1
Series [7] deals with Purine nucleoside phosphorylase (Sulfolobus solfataricus (strain ATCC 35092 / DSM 1617 / JCM 11322 /P2), UniProt P50389). The experiment in a line: Prodrug activation assessed as recombinant Sulfolobus solfataricus MTAP-mediated compound cleavage at 100 uM by reverse phase HPLC analysis. The settings on record: saccharolobus solfataricus. The method, boiled down:
as §1

For series [8], the target named is 5'-methylthioadenosine/S-adenosylhomocysteine nucleosidase (Escherichia coli O157:H7, UniProt P0AF14). The experiment in a line: Prodrug activation assessed as recombinant Escherichia coli SAH/MTA hydrolase-mediated compound cleavage at 100 uM by reverse phase HPLC analysis. An outline of the steps: (§2)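 Reactions held 50 mM potassium phosphate (pH 7.4) and 100 µM substrate at 25°C. Enzyme was titrated to keep cleavage linear: native F. tularensis PNP from crude extract or recombinant E. coli SAH/MTA hydrolase. Samples were taken at 0–2 h and stopped by boiling. Base and nucleoside were resolved by C18 reverse-phase HPLC at 254 nm. Activity is nmol/mg protein/hr, the average of at least two experiments; detection limit is 1 nmol/mg/hr.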
Sequence of 5'-methylthioadenosine/S-adenosylhomocysteine nucleosidase (P0AF14 whole entry): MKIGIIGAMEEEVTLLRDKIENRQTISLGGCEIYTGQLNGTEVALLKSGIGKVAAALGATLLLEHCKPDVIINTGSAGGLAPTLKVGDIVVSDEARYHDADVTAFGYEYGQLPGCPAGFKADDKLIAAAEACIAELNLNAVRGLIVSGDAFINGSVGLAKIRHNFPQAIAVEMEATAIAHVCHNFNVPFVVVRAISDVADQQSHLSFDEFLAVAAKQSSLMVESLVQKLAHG

Series [9] is described as follows: Prodrug activation assessed as Francisella tularensis PNP-mediated compound cleavage at 100 uM by reverse phase HPLC analysis. The method, boiled down: as §2
A short description of series [10]: Prodrug activation in human D54MG cells expressing Escherichia coli PNP xenografted in nude mouse assessed as Escherichia coli PNP-mediated compound cleavage per mg of tumor tissue. The settings on record: in vivo. On the technique in general: A xenograft is tissue or cells of one species grown in another, often human tumour cells in immunodeficient mice.
The nature of series [11]: Antitumor activity against human D54MG cells expressing Escherichia coli PNP xenografted in mouse assessed as time for tumor growth delay at 67 mg/kg. The format is functional.
A short description of series [12]: Antitumor activity against human D54MG cells expressing Escherichia coli PNP xenografted in nude mouse assessed as time for tumor growth delay at 33 mg/kg. The format is functional.
A further series has as its system D54MG. The series is described as follows: Antitumor activity against human D54MG cells expressing Escherichia coli PNP M64V mutant xenografted in nude mouse assessed as inhibition of tumor growth at 10 and 20 mg/kg, administered via peritoneal cavity 5 times a day (every 2 hrs) for 3 consecutive days measured on day 17 to 19 after tumor implantation. The format is functional, organism-based. The method, boiled down:
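Xenograft: parental and M64V-PNP-transduced D54MG human glioma cells mixed so 10% express M64V; 2 x 10⁷ total cells injected sc into flanks of nu/nu nude mice. At ~300 mg tumors (day 17), ip dosing 5 times daily (every 2 h) for 3 consecutive days at 5, 10 or 20 mg/kg; 6 mice/group. Tumors measured with calipers twice weekly; weight = length x width²/2; mean and SEM.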

The nature of series [13]: Terminal half life of compound in mouse at 100 mg/kg, ip by reverse phase HPLC analysis. The format is ADME, organism-based. To be noted: in vivo, read-out: beta t1/2.
Series [14] in a line: Prodrug activation in human D54MG cells expressing Escherichia coli PNP M64V mutant xenografted in nude mouse assessed as Escherichia coli PNP M64V mutant-mediated compound cleavage per mg of tumor tissue at 5-20 mg/kg administered via peritoneal cavity 5 times a day (every 2 hrs) for 3 consecutive days measured on day 17. The format is organism-based. To be noted: in vivo, ip. An outline of the steps:
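Tumor extracts were taken from mice bearing D54 xenografts with 10% M64V-PNP-expressing cells, removed at start of treatment (day 17). Cleavage of the prodrug substrate was reported as nmoles cleaved/mg-hr; N = 3.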

Series [15] is described as follows: Antitumor activity against human D54MG cells expressing Escherichia coli PNP M64V mutant xenografted in mouse assessed as time for tumor growth delay at maximum tolerated dose. Format: functional. The method, boiled down:
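Subcutaneous flank xenografts in nude mice (nu/nu) used a 90/10 mix of parental and M64V PNP-transduced D54MG glioma cells (2 x 10⁷ total cells). Starting on day 17, when tumors were about 300 mg, mice received ip doses of 5, 10 or 20 mg/kg five times daily (every 2 h) for 3 days, with 6 mice per group. Calipers were read twice weekly and weight was taken as length x width²/2.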

The source made the active and inactive calls. No cut-off for these calls is given here. A value given as a limit tells only on which side of the number the result lay.

Sequence of Purine nucleoside phosphorylase (Sulfolobus solfataricus (strain ATCC 35092 / DSM 1617 / JCM 11322 /P2), UniProt P50389) (P50389 whole entry): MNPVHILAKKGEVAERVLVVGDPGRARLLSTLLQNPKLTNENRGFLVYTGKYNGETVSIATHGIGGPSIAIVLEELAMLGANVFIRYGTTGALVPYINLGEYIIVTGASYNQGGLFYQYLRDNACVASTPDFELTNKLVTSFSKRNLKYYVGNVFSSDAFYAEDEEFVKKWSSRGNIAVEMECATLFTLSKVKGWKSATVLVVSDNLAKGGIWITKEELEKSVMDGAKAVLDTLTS

`Cc1ncnc2c1ncn2[C@H]1C[C@H](O)[C@@H](CO)O1`: in [1], the half-life was 14 min. The Drug metabolism in [2] is 35 nmol/mg/h; in [3], < 1 nmol/mg/h; in series [4], 528000 nmol/mg/h; in [5], 593000 nmol/mg/h; in [6], 484000 nmol/mg/h; in [7] it was 12000 nmol/mg/h. Further, the Drug metabolism is 30 nmol/mg/h in series [8], 3900 nmol/mg/h in [9] and 40 nmol/mg/h in [10]. For the same compound, the Time in series [11] and in series [12] was 22 days in each case.
Regarding `Nc1ncnc2c1ncn2[C@@H]1O[C@H](CO)[C@@H](O)[C@H]1O` [ADENOSINE], the Drug metabolism in series [3] worked out at 596 nmol/mg/h; in series [6] it was 501000 nmol/mg/h; in [7] it was 57000 nmol/mg/h; in [8], 2100 nmol/mg/h; in series [9] it was 2100 nmol/mg/h.
On to `Cc1ncnc2c1ncn2[C@@H]1O[C@H](CO)[C@@H](O)[C@H]1O`, for which the Drug metabolism worked out at 12 nmol/mg/h in [2]; 96000 nmol/mg/h in [4]; 176000 nmol/mg/h in series [5]; 155000 nmol/mg/h in [6]; 4000 nmol/mg/h in series [7]; 290 nmol/mg/h in [8]. The Drug metabolism in [9] was determined as 4800 nmol/mg/h.
As for `Cc1ncnc2c1ncn2[C@@H]1O[C@@H](CO)[C@@H](O)[C@H]1O`, the Drug metabolism in series [3] is < 1 nmol/mg/h; in series [4] it was 218 nmol/mg/h; in series [5], 10000 nmol/mg/h; in series [6], 10000 nmol/mg/h; in [7], 1400 nmol/mg/h; in [8], 36 nmol/mg/h. Besides, the Drug metabolism in series [9] came to 180 nmol/mg/h.
For the compound `OC[C@H]1O[C@@H](n2cnc3c(O)ncnc32)[C@H](O)[C@@H]1O` [INOSINE], the Drug metabolism in series [2] was 391000 nmol/mg/h; in [4], 342000 nmol/mg/h; in series [6] it was 154000 nmol/mg/h; in [7] it was 84000 nmol/mg/h; in [9] it was 2000 nmol/mg/h.
As for `Cc1ncnc2c1ncn2[C@@H]1O[C@H]([C@H](C)O)[C@@H](O)[C@H]1O`, the inhibition result in the series with D54MG is “Active”. In addition, the half-life in series [13] was determined as 21 min. In addition, the Drug metabolism is < 1 nmol/mg/h in series [2]; 4 nmol/mg/h in series [3]; 915 nmol/mg/h in series [4]; 86000 nmol/mg/h in series [5]; 8400 nmol/mg/h in series [6]; 1500 nmol/mg/h in series [7]. Also, the figures for the Drug metabolism in series [8], in [9] and in series [14] were 51 nmol/mg/h, 100 nmol/mg/h and 365 nmol/mg/h, respectively. The Time in series [15] was >32 days.
